Measured values taken from ChEMBL document CHEMBL1144012, “Indole- and indolizine-glyoxylamides displaying cytotoxicity against multidrug resistant cancer cell lines” (Bioorg Med Chem Lett, 2008).

Assays:
Type in all cases: functional, cell-based
[1] = Cytotoxicity against human HL60/TX1000 cells after 72 hrs by MTT assay; settings: HL60/TX1000, 72 h
In short: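 HL-60/TX1000 cells (Taxol-resistant HL-60 subline selected by stepwise Taxol exposure; overexpress MDR1/P-glycoprotein) grown in RPMI1640 with 10% FC plus penicillin/streptomycin, split every third day, set to 2 · 10⁵ cells/mL the day before the experiment, and used in exponential growth. Compounds were diluted into medium from 1 mM DMSO stock and tested at various concentrations for 72 h. IC50 was read by […] tetrazolium assay.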

[2] = system: P388; experiment: Cytotoxicity against mouse P388 cells after 72 hrs […]; settings: P388, 72 h
[3] = Cytotoxicity against human MESSA cells after 72 hrs […]; settings: MES-SA
[4] = system: DU-145; experiment: Cytotoxicity against human DU145 cells after 72 hrs […]; settings: DU-145, 72 h
[5] = system: HL-60; experiment: Cytotoxicity against human HL60 cells after 72 hrs […]; settings: HL-60, 72 h
[6] = Cytotoxicity against human MESSA/DX5 cells after 72 hrs […]; settings: MES-SA/Dx5, 72 h
[7] = Cytotoxicity against human MDA435 cells after 72 hrs […]; settings: MDA-MB-435, 72 h

## O=C(Nc1cccnc1)C(=O)c1cn(Cc2ccc(Cl)cc2)c2ccccc12
[1]
  IC50: 6000 nM

## Cc1nsc(NC(=O)C(=O)c2cn(Cc3ccc(Cl)cc3)c3ccccc23)c1Cl
[1]
  IC50: 5000 nM

## O=C(Nc1ccccn1)C(=O)c1cn(Cc2ccc(Cl)cc2)c2ccccc12
[1]
  IC50: > 10000 nM

## O=C(Nc1ccc2ncccc2c1)C(=O)c1cn(Cc2ccc(Cl)cc2)c2ccccc12
[1]
  IC50: 50 nM

## O=C(Nc1ccncc1)C(=O)c1cn(Cc2ccc(Cl)cc2)c2ccccc12 [INDIBULIN]
[1]
  IC50: 50 nM

## O=C(Nc1cccc2cccnc12)C(=O)c1cn(Cc2ccc(Cl)cc2)c2ccccc12
[1]
  IC50: > 10000 nM

## Cc1ccc2cc(NC(=O)C(=O)c3cn(Cc4ccc(Cl)cc4)c4ccccc34)ccc2n1
[1]
  IC50: 500 nM

## CSc1nnc(NC(=O)C(=O)c2cn(Cc3ccc(Cl)cc3)c3ccccc23)s1
[1]
  IC50: 1000 nM

## O=C(Nc1ccon1)C(=O)c1cn(Cc2ccc(Cl)cc2)c2ccccc12
[1]
  IC50: 50 nM

## O=C(Nc1ccno1)C(=O)c1cn(Cc2ccc(Cl)cc2)c2ccccc12
[1]
  IC50: 50 nM

## O=C(Nn1cnnc1)C(=O)c1cn(Cc2ccc(Cl)cc2)c2ccccc12
[1]
  IC50: > 10000 nM

## C[n+]1ccc(NC(=O)C(=O)c2cn(Cc3ccc(Cl)cc3)c3ccccc23)cc1
[1]
  IC50: > 10000 nM

## O=C(Nc1nncs1)C(=O)c1cn(Cc2ccc(Cl)cc2)c2ccccc12
[1]
  IC50: 100 nM

## Cc1cc(NC(=O)C(=O)c2cc(Cc3ccc(Cl)cc3)n3ccccc23)sn1
[1]
  IC50: 60 nM

## Cc1cc(NC(=O)C(=O)c2cn(Cc3ccc(Cl)cc3)c3ccccc23)no1
[1]
  IC50: 50 nM

## Cc1cc(NC(=O)C(=O)c2cn(Cc3ccc(Cl)cc3)c3ccccc23)sn1
[1]
  IC50: 10 nM

## CC(=O)O[C@H]1C(=O)[C@@]2(C)[C@H]([C@H](OC(=O)c3ccccc3)[C@]3(O)C[C@H](OC(=O)[C@H](O)[C@@H](NC(=O)c4ccccc4)c4ccccc4)C(C)=C1C3(C)C)[C@]1(OC(C)=O)CO[C@@H]1C[C@@H]2O [PACLITAXEL]
[2]
  IC50: 10 nM

## Cc1cc(NC(=O)C(=O)c2cc(Cc3ccc(C#N)cc3)n3ccccc23)sn1 [ROSABULIN]
[3]
  IC50: 10 nM
[2]
  IC50: 10 nM
[4]
  IC50: 50 nM
[5]
  IC50: 50 nM
[6]
  IC50: 50 nM
[7]
  IC50: 50 nM
[1]
  IC50: 20 nM

## O=C(Nc1noc2ccccc12)C(=O)c1cn(Cc2ccc(Cl)cc2)c2ccccc12
[1]
  IC50: > 10000 nM

## CC(C)(C)c1csc(NC(=O)C(=O)c2cn(Cc3ccc(Cl)cc3)c3ccccc23)n1
[1]
  IC50: 5000 nM

## NC(=O)c1ccc(NC(=O)C(=O)c2cn(Cc3ccc(Cl)cc3)c3ccccc23)nc1
[1]
  IC50: 50 nM

## Cc1cnc(NC(=O)C(=O)c2cn(Cc3ccc(Cl)cc3)c3ccccc23)s1
[1]
  IC50: 50 nM

## Cc1cc(NC(=O)C(=O)c2cn(Cc3ccc(Cl)cc3)c3ccccc23)on1
[1]
  IC50: 50 nM
